# TRPML3 ag = activates the human TRPML3 channel. Q8TDD5. HEK293 TRPML3-YFP, Fluo-8 calcium fluorescence; 100% = the carbachol control signal. activation, % at 3 µM. actives 0.29% (n = 220,000). AID 1448;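 active = activation above its plate's cutoff, the mean activation of the plate's test wells plus 3 SD, cut at about 12% in these data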;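 note: 0% = DMSO only wells and 100% = carbachol wells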
#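 system = HEK293 cells stably carrying human TRPML3-YFP | doses = one concentration, 3 µM nominal, 0.3% DMSO | timing = dye loading 1 h 37 °C then 30 min ambient, 125 s read | detection = Fluo-8 calcium dye fluorescence, ex 470-495, em 515-575 nm | benchmarks = high control carbachol 87 µM, low control DMSO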
# ABCG2 inh = human ABCG2 inhibition, ABCB1 as counter-screen | Q9UNQ0 | IgMXP3 cells, JC-1 efflux, flow cytometry | inhibition, % at 6.6 µM | actives 0.1% (n = 190,000) | AID 1325;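 active = inhibition above 80%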;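 note: 0% = DMSO and 100% = nicardipine control wells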
#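 Measure – % inhibition of efflux relative to nicardipine and DMSO · Test system – ABCG2 IgMXP3 and barcoded ABCB1 CCRF-Adr cell mix · Control set – nicardipine as high control, DMSO as low control · Compound – one concentration, 6.6 µM final · Signal – flow cytometry of retained JC-1 fluorescence · Timing – 10 min exposure at 25 °C with rotation, no wash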
# Calb biofilm kill = mixture kills Candida albicans biofilm cells | inhibition, % at 7.6 µM | C. albicans biofilm persisters + clotrimazole, fluorescence viability; primary screen in compound mixtures of four per well | actives 0.02% (n = 120,000);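 active = inhibition above 30.3% in the primary screen of four-compound pools, then above 30% when the compound was retested; inconclusive = passed the primary limit but could not be retested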;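 note: compounds exposed to preformed 24 h biofilms for 48 h; 0% = untreated biofilm control and 100% = clotrimazole plus chlorhexidine kill blank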
#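 Incubation: 24 h biofilm formation, then 48 h compound exposure, 37 °C | Material: C. albicans biofilms | Buffer or medium: RPMI/MOPS medium, pH 7.0 | Measured by: 2-h Alamar Blue fluorescence, 535/590 nm excitation/emission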
# zfTRPN1 agonist = zebrafish TRPN1 (NompC) channel agonism | HEK293 zebrafish TRPN1-YFP, Fluo-8 calcium fluorescence; 100% = response to 87 µM carbachol | activation, % at 3 µM | actives 0.18% (n = 220,000);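 active = activation above its plate's cutoff, the mean activation of test wells on that plate plus 3 SD, cut at about 19% in these data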;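 note: 0% = DMSO alone and 100% = 87 µM carbachol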
#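 Control set: carbachol 87 µM as high control, DMSO as low control; system: HEK293 stable line with zebrafish TRPN1-YFP; read-out: % activation versus carbachol response; detection: intracellular calcium fluorescence with Fluo-8; doses: single test compound dose, 3 µM nominal, 0.3% DMSO; schedule: dye 1 h 37 °C plus 30 min RT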
# ROMK primary = modulates human ROMK potassium channel activity; B-score at 10 µM; P48048; AID 1918; actives 2% (n = 130,000); Tet-inducible ROMK, thallium flux fluorescence; actives lie on both sides;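 active = signal ratio slope over the read window, or its plate-corrected B-score, at least 3 SD from the plate mean, either direction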;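 note: B-score of the F/F0 ratio slope over 7 to 12 s after thallium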
# Target sequence (P48048 whole entry, looked up): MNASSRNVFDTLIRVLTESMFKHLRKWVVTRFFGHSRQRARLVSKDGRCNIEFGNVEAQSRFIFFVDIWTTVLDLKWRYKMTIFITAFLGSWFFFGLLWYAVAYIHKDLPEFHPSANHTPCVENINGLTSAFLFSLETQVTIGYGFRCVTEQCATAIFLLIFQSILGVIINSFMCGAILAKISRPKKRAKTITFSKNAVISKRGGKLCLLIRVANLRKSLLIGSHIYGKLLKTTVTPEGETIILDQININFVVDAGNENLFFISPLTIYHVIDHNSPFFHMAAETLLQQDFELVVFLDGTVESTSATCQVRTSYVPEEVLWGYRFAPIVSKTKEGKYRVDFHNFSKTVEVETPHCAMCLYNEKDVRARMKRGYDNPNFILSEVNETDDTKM
# ABCB1 inh = inhibitors of human ABCB1 transporter, ABCG2 counter-screen; P08183; CCRF-Adr cells, JC-1 efflux, flow cytometry; inhibition, % at 6.6 µM; actives 0.067% (n = 190,000); in the data active = inhibition above about 40%;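 note: 0% = vehicle and 100% = reference inhibitor; higher value means more JC-1 retained so stronger ABCB1 efflux block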
# ROMK hit retest = retested hit modulating human ROMK potassium channel | AID 1917 | ROMK thallium flux, fluorescence ratio; hits give low values | normalized thallium flux (F/F0 slope) at 10 µM | actives 54% (n = 3,000) | shares compounds with ROMK primary;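 active = Flux at 10 µM at least 3 SD below or above vehicle control mean in one or both replicates; inconclusive = no clear call, values can overlap the other calls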
# * hit, by the source's call; u = inconclusive; x = no result shown. This excerpt belongs to a sample that is enriched for hits.
SMILES,TRPML3 ag,ABCG2 inh,Calb biofilm kill,zfTRPN1 agonist,ROMK primary,ABCB1 inh,ROMK hit retest
CC1=C(C(=O)OCC(C)C)C(c2cccs2)NC(=S)N1 (centres undefined),-1,0,-3,-2,x,0,x
CN(C(=O)CCn1c(=S)oc2ccccc21)c1ccc(F)cc1,0,4,7,0,0.011,1,x
CC(CC(=O)O)n1nnc2ccccc21 (centres undefined),1,x,27,-1,x,x,x
COc1cccc(-n2c(SCc3ccccn3)nc3c(c2=O)SCC3)c1,0,1,4,0,1.1*,2,0.085
O=C(NCc1ccco1)c1ccc(=O)[nH]n1,0,-3,x,3,-0.34,-2,x
Cc1cc(C)nc(N/N=C/c2sccc2C)n1,1,9,16,0,-19*,0,0.076
Cc1nc(-c2nc(-c3c(C(=O)NNC(=O)Nc4ccccc4)noc3C)cs2)cs1,0,x,16,-2,x,x,x
COc1cccc(-c2nc(C=O)cs2)c1,0,1,18,-1,4.4*,0,0.1*
Cc1ccc(NC(=O)NCC2CCN(Cc3cc(C)ccc3Cl)CC2)c(C)c1,2,2,10,2,-3.8*,1,0.054*
CC1Cc2ccccc2N1C(=O)CSc1nnnn1C (centres undefined),1,1,x,0,-0.75,0,x
CC(=O)N/N=C(\N)c1nonc1N,1,x,17,2,0.035,x,x
N#Cc1nc(-c2cccc3ccccc23)oc1NCCN1CCCCC1,1,1,x,-1,-3.4*,0,0.065*
O=C(CSc1nc2c(sc3ccccc32)c(=O)n1CCCN1CCCC1)NCc1ccccc1,0,1,11,0,-3.5*,0,0.06*
CC(C)(C)OC(=O)C(Cl)(C(=O)OC(C)(C)C)c1ccc2nnnn2n1,1,4,37,0,-3.6,1,0.064*
N=c1c2c(-c3ccccc3)c(-c3ccccc3)oc2ncn1CCCN1CCOCC1,-1,2,x,-1,-3.8*,1,0.082
CN1CCS/C1=C/C=C1/SC(=S)N(Cc2ccccc2)C1=O,1,15,10,3,-0.056,5,x
Cc1nc2c(C(=O)NCc3ccco3)cnn2c(C)c1Cc1ccc(F)cc1Cl,0,4,x,1,x,2,0.072
CSC1=C(C#N)C(=O)NC(c2ccccc2O)S1 (centres undefined),0,x,19,-1,-4.2*,x,0.059*
CCC(C)(C)n1nnnc1C(c1cc2cc(OC)c(OC)cc2[nH]c1=O)N1CCc2ccccc21 (centres undefined),-1,1,x,-1,x,3,x
CC(=O)N(C(C)=O)N1C(=O)/C(=C/c2ccc(Cl)cc2)SC1=S,1,-2,17,0,-3.2*,-1,0.053*
OCCC1CN(CC(c2ccccc2)c2ccccc2)CCN1C1CCCC1 (centres undefined),0,2,15,-2,-1.7,1,x
C/C(=N\NC(=S)Nc1c(C)cccc1C)c1ccc(OC(F)F)cc1,-1,2,5,-1,0.94,0,x
N=c1c2c(-c3ccccc3)c(-c3ccccc3)n(Cc3ccco3)c2ncn1CCCN1CCOCC1,1,4,9,-1,-2.8*,0,0.049*
O=C(Nc1c2c(nc3ccccc13)CCCC2)c1cccc([N+](=O)[O-])c1,0,16,14,-1,-0.24,1,x
Cn1c(=O)c(N)c2c3c(c(Br)ccc31)C(=O)c1ccccc1-2,2,x,9,3,x,x,x
SMILES,TRPML3 ag,ABCG2 inh,Calb biofilm kill,zfTRPN1 agonist,ROMK primary,ABCB1 inh,ROMK hit retest
O=C(COc1ccccc1CNCc1ccccc1)Nc1ccccc1,1,2,x,-1,-2.4*,1,0.056*
CNC(=S)N(Cc1ccccc1)Cc1cccnc1,1,x,14,2,-12*,x,0.071
CC(=O)N1CCCC1(C(=O)O)c1ccccc1 (centres undefined),1,x,16,-1,0.3,x,x
O=C(C[n+]1cccc(CNC(=O)c2ccc(OC(F)F)cc2)c1)Nc1ccc(SC(F)F)cc1,-1,8,14,-2,-4*,1,0.071
CCN(CC)c1nc2c(c(=O)n(C)c(=O)n2C)n1CC(=O)c1ccccc1,-1,x,2,-2,x,x,x
N=c1sccn1CC(=O)N1N=C(c2ccc(Cl)cc2)CC1c1ccco1 (centres undefined),2,0,-1,1,-3.2*,-1,0.064*
CCOC(=O)C(=NCCCN(C)C)NNc1cc(C(F)(F)F)ccc1Cl,0,-1,23,0,-2.7*,0,0.059*
COC(=O)/C=c1/s/c(=C(/C#N)C(=O)N2CCCCC2)n(-c2ccccc2)c1=O,1,9,18,1,-3.2*,1,0.057*
O=C1CN(C(=O)/C=C/c2ccco2)c2ccccc2N1,1,0,12,-1,-0.012,0,x
O=C(C[n+]1cc2ccccc2c2ccccc21)c1ccccc1,0,0,x,-1,-3.8*,0,0.057*
O=C(O)c1ccccc1-c1nc2cc(Cl)ccc2c(=O)n1O,1,0,-1,-1,-3.2*,0,0.068*
Cc1c(NC(=O)/C(C#N)=C/c2ccc(-c3ccc(Cl)cc3)o2)c(=O)n(-c2ccccc2)n1C,1,11,7,-2,-2.6*,-3,0.08
CC(=O)c1ccc(-c2ccc(C(=O)N3CCCc4ccccc43)o2)cc1,-1,6,9,-1,-3.5*,1,0.057*
O=C(Oc1ccc(=O)n(-c2ccccc2)n1)c1ccc(Cl)cc1,0,0,x,0,x,0,x
COc1ccc(-c2nnc3ccc(SCC(=O)NCC4CCCO4)nn23)cc1 (centres undefined),0,-2,x,0,-6.1*,-6,0.07
CCOC(=O)c1cnc(N)nc1C(F)(F)F,1,3,-11,-1,-0.29,0,x
O=C(CS(=O)CC(=O)N(c1cccc(F)c1)C(C(=O)NC1CCCCC1)c1ccco1)Nc1ccc(F)cc1 (centres undefined),0,2,12,0,-1.6,0,x
COc1ccc(CNS(=O)(=O)c2ccccc2Br)cc1,x,x,19,x,x,x,x
C=CCc1cc(Cl)ccc1OCCCNC(C)CC (centres undefined),1,11,12,0,-2.6*,4,0.051*
